ChEMBL document CHEMBL3286357, “Design, synthesis and pharmacological evaluation of novel substituted quinoline-2-carboxamide derivatives as human dihydroorotate dehydrogenase (hDHODH) inhibitors and anticancer agents” (Eur J Med Chem, 2014)

Assays:
[1] = Antiproliferative activity against human Hep3B cells at 0.41 ug/ml for 24 hrs by MTT assay; format: functional, Hep 3B2
Outline: (§1)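 HEP-3B or A-375 cells were grown in DMEM with 10% FBS, 5% HBSS, penicillin, streptomycin and amphotericin B at 37 C and 5% CO2. Cells were seeded at 2 × 10^4 per well and preincubated for 24 h. They were then exposed to ten 1:3 serial dilutions from a top concentration of 100, made from 2% DMSO stocks. MTT was added for 3 h, formazan was dissolved in DMSO, and A550 was read. Wells were run in triplicate across three independent experiments. IC50 came from dose-response curves.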

[2] = Antiproliferative activity against human Hep3B cells at 0.14 ug/ml for 24 hrs by MTT assay; format: functional, Hep 3B2; outline: as §1
[3] = Antiproliferative activity against human Hep3B cells at 0.05 ug/ml for 24 hrs by MTT assay; format: functional, Hep 3B2; outline: as §1
[4] = Antiproliferative activity against human Hep3B cells at 1.23 ug/ml for 24 hrs by MTT assay; format: functional, Hep 3B2; outline: as §1
[5] = test system: A-375 (human melanoma); assay: Antiproliferative activity against human A375 cells for 24 hrs by MTT assay; conditions: A-375, 24 h
[6] = test system: HEP-3B (human hepatoma); assay: Antiproliferative activity against human Hep3B cells for 24 hrs by MTT assay
[7] = test system: A-375; assay: Antiproliferative activity against human A375 cells at 1.23 ug/ml for 24 hrs by MTT assay; format: functional; conditions: A-375, 24 h; outline: as §1
[8] = Antiproliferative activity against human Hep3B cells at 33.33 ug/ml for 24 hrs by MTT assay; format: functional, Hep 3B2; outline: as §1
[9] = Antiproliferative activity against human Hep3B cells at 0.02 ug/ml for 24 hrs by MTT assay; format: functional, Hep 3B2; outline: as §1
[10] = Antiproliferative activity against human Hep3B cells at 11.11 ug/ml for 24 hrs by MTT assay; format: functional, Hep 3B2; outline: as §1
[11] = Retention time of compound by HPLC analysis; format: physicochemical
[12] = test system: A-375; assay: Antiproliferative activity against human A375 cells at 0.41 ug/ml for 24 hrs by MTT assay; format: functional; conditions: A-375, 24 h; outline: as §1
[13] = test system: A-375; assay: Antiproliferative activity against human A375 cells at 0.05 ug/ml for 24 hrs by MTT assay; format: functional; conditions: A-375, 24 h; outline: as §1
[14] = test system: A-375; assay: Antiproliferative activity against human A375 cells at 0.14 ug/ml for 24 hrs by MTT assay; format: functional; conditions: A-375, 24 h; outline: as §1
[15] = test system: A-375; assay: Antiproliferative activity against human A375 cells at 3.7 ug/ml for 24 hrs by MTT assay; format: functional; conditions: A-375, 24 h; outline: as §1
[16] = test system: A-375; assay: Antiproliferative activity against human A375 cells at 0.02 ug/ml for 24 hrs by MTT assay; format: functional; conditions: A-375, 24 h; outline: as §1
[17] = test system: A-375; assay: Antiproliferative activity against human A375 cells at 11.11 ug/ml for 24 hrs by MTT assay; format: functional; conditions: A-375, 24 h; outline: as §1
[18] = Antiproliferative activity against human Hep3B cells at 100 ug/ml for 24 hrs by MTT assay; format: functional, Hep 3B2; outline: as §1
[19] = Antiproliferative activity against human Hep3B cells at 3.7 ug/ml for 24 hrs by MTT assay; format: functional, Hep 3B2; outline: as §1
[20] = Antiproliferative activity against human Hep3B cells at 0.01 ug/ml for 24 hrs by MTT assay; format: functional, Hep 3B2; outline: as §1
[21] = test system: A-375; assay: Antiproliferative activity against human A375 cells at 33.33 ug/ml for 24 hrs by MTT assay; format: functional; conditions: A-375, 24 h; outline: as §1
[22] = test system: A-375; assay: Antiproliferative activity against human A375 cells at 0.01 ug/ml for 24 hrs by MTT assay; format: functional; conditions: A-375, 24 h; outline: as §1
[23] = test system: A-375; assay: Antiproliferative activity against human A375 cells at 100 ug/ml for 24 hrs by MTT assay; format: functional; conditions: A-375, 24 h; outline: as §1

Compound | inhibition at 0.41 µg/mL [1] [%] | inhibition at 0.14 µg/mL [2] [%] | inhibition at 0.05 µg/mL [3] [%] | inhibition at 1.23 µg/mL [4] [%] | IC50 [5] [µM] | IC50 [6] [µM] | inhibition at 1.23 µg/mL [7] [%] | inhibition at 33.33 µg/mL [8] [%] | inhibition at 0.02 µg/mL [9] [%] | inhibition at 11.11 µg/mL [10] [%] | inhibition at 0.41 µg/mL [12] [%] | inhibition at 0.05 µg/mL [13] [%] | inhibition at 0.14 µg/mL [14] [%] | inhibition at 3.7 µg/mL [15] [%] | inhibition at 0.02 µg/mL [16] [%] | inhibition at 11.11 µg/mL [17] [%] | inhibition at 100 µg/mL [18] [%] | inhibition at 3.7 µg/mL [19] [%] | inhibition at 0.01 µg/mL [20] [%] | inhibition at 33.33 µg/mL [21] [%] | further results
Cc1c(C(=O)Nc2c(F)cc(-c3cccc(F)c3)cc2F)nc2ccc(F)cc2c1O | 4.85 | 2.65 | 1.25 | 15.3 | > 100 | 65.2 | 2.34 | 41.2 | 0.35 | 31.3 | 0.86 | 0.05 | 0 | 7.85 | -0.13 | 16.2 | 75.2 | 22.3 | -0.12 | 28.8 | Retention_time [11]: 6.9 min; inhibition at 0.01 µg/mL [22]: -0.35%; inhibition at 100 µg/mL [23]: 51.3%
Cc1c(C(=O)Nc2c(F)cc(-c3cccc(F)c3)cc2F)nc2ccc(OC(F)(F)F)cc2c1O | 5.62 | 2.01 | 1.05 | 17.2 | 85.5 | 38.3 | 1.57 | 41.2 | 0.67 | 37.9 | 1.02 | -0.13 | 0.06 | 2.06 | -0.35 | 11.3 | 80.3 | 26.4 | 0.32 | 12.3 | Retention_time [11]: 6.3 min; inhibition at 0.01 µg/mL [22]: -0.68%; inhibition at 100 µg/mL [23]: 25.6%
Cc1c(C(=O)Nc2ccc(-c3ccccc3)cc2)nc2ccccc2c1O | 9.34 | 3.02 | 1.68 | 14.2 | 37.2 | 75.5 | 4.56 | 46.2 | 1.05 | 38.3 | 2.65 | 1.05 | 1.98 | 17.2 | 0.06 | 26.5 | 84.2 | 21.5 | 0.23 | 34.3 | Retention_time [11]: 6.9 min; inhibition at 0.01 µg/mL [22]: -0.11%; inhibition at 100 µg/mL [23]: 52.3%
CCc1ccc2nc(C(=O)Nc3c(F)cc(-c4cccc(F)c4)cc3F)c(C)c(C(=O)O)c2c1 | 1.68 | 0.68 | 0 | 4.52 | 16.9 | 57.8 | 17.7 | 36.2 | -0.05 | 27.2 | 6.12 | 0.95 | 2.45 | 26.7 | -0.12 | 38.9 | 64.3 | 15.2 | -0.25 | 47.1 | Retention_time [11]: 6.8 min; inhibition at 0.01 µg/mL [22]: -0.45%; inhibition at 100 µg/mL [23]: 71.3%
COc1ccc2nc(C(=O)Nc3c(F)cc(-c4cccc(F)c4)cc3F)c(C)c(C(=O)O)c2c1 | 0.68 | 0.02 | -0.66 | 1.05 | 14.3 | > 100 | 10.2 | 7.24 | -0.57 | 2.34 | 3.87 | 1.05 | 2.06 | 24.6 | 0.13 | 35.2 | 28.3 | 1.62 | -0.68 | 44.5 | Retention_time [11]: 6.9 min; inhibition at 0.01 µg/mL [22]: 0.05%; inhibition at 100 µg/mL [23]: 58.7%
Cc1c(C(=O)Nc2ccc(-c3ccccc3)cc2)nc2ccccc2c1C(=O)O | 0.98 | 0.03 | -0.12 | 1.25 | 83.5 | > 100 | 7.65 | 11.2 | -0.35 | 3.25 | 2.38 | 0.87 | 1.56 | 16.3 | 0.12 | 20.3 | 44.4 | 2.31 | -0.68 | 25.6 | Retention_time [11]: 6.8 min; inhibition at 0.01 µg/mL [22]: -0.35%; inhibition at 100 µg/mL [23]: 50.3%
Cc1c(-c2ccc(-c3ccccc3F)cc2)nc2ccc(F)cc2c1C(=O)O [BREQUINAR SODIUM] | 15.3 | 4.52 | 2.05 | 21.4 | 10.2 | 8.1 | 26.3 | 52.3 | 0.65 | 46 | 18.4 | 2.65 | 3.48 | 33.2 | 1.02 | 46.6 | 68.3 | 34.2 | 0.23 | 59.7 | inhibition at 0.01 µg/mL [22]: 0.18%; inhibition at 100 µg/mL [23]: 74.6%
COc1cccc2c1C(=O)c1c(O)c3c(c(O)c1C2=O)C[C@@](O)(C(=O)CO)C[C@@H]3O[C@H]1C[C@H](N)[C@H](O)[C@H](C)O1 [DOXORUBICIN] | 11.4 | 3.35 | 1.56 | 18.4 | 13.2 | 6.35 | -10.3 | 32.3 | 0.95 | 30.1 | -12.5 | -27.6 | -18.5 | 11.6 | 30.2 | 50.6 | 76.3 | 24.2 | 0.25 | 69.9 | inhibition at 0.01 µg/mL [22]: -35.6%; inhibition at 100 µg/mL [23]: 88.4%
